PMI act satM6P: human PMI activators, high substrate, primary screen, biochemical, fluorescence intensity, near-saturating mannose 6-phosphate | Mannose-6-phosphate isomerase (Homo sapiens), P34949 | coupled PMI enzyme assay, resazurin fluorescence, 20 min; hits give high values; 1 = untreated enzyme, 0 = substrate-free blank | activation factor at 20 µM | 190,000 compounds, 0.34% hits;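 active = activation factor of 2 or more at 20 µM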
Target sequence (P34949 whole entry, looked up): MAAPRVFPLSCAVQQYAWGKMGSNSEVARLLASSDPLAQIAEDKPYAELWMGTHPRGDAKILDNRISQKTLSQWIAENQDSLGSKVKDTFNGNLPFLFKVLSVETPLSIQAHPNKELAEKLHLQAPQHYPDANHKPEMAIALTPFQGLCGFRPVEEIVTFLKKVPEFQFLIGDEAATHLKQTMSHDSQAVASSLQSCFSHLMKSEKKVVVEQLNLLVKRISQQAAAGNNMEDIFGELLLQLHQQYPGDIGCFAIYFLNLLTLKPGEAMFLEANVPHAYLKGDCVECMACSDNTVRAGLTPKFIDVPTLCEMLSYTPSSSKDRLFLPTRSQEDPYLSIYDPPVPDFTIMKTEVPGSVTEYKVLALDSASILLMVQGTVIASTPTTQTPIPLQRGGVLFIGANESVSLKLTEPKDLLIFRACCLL
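Material: human phosphomannose isomerase with PGI, G6PDH, diaphorase coupling enzymes. Quantity: 15 ng/mL PMI. Medium: HEPES pH 7.4 buffer with MgCl2 and Tween-20. Reagent: Near-saturating mannose-6-phosphate, 1.0 mM. Compound: 20 µM single dose. Times: enzyme reaction with compound 20 min at room temperature. Detection: resorufin fluorescence at Ex 544/Em 590 nm.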
ABCB1 block: ABCB1 efflux pump inhibitors, primary screen, cell-based, multiplex, flow cytometry, ABCG2 counter-screen | ATP-dependent translocase ABCB1 (Homo sapiens), P08183 | CCRF-Adr cells, JC-1 efflux | inhibition, % at 6.6 µM | 190,000 compounds, 0.067% hits | AID 1326, 2008; in the data active = inhibition above about 40%;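 note: 0% = vehicle and 100% = reference inhibitor; higher value means more JC-1 retained so stronger ABCB1 efflux block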
ABCG2 block: ABCG2 efflux pump inhibitors, primary screen, multiplex with ABCB1, IgMXP3 cells, flow cytometry | Broad substrate specificity ATP-binding cassette transporter ABCG2 (Homo sapiens), Q9UNQ0 | JC-1 efflux | inhibition, % at 6.6 µM | 190,000 compounds, 0.1% hits | AID 1325, 2008;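 active = inhibition above 80%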;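 note: 0% = DMSO and 100% = nicardipine control wells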
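Incubation: cells with compound and JC-1, 10 min at 25 °C, rotating, no wash / Test system: IgMXP3 (ABCG2) plus far-red-tagged CCRF-Adr (ABCB1) cells / Compound dosing: one concentration, 6.6 µM final / Also added: JC-1 fluorescent substrate / Evaluation: efflux inhibition in percent versus controls / Detection: flow cytometry, 530 nm JC-1 signal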
Cl transport mod: KCC2 cotransporter modulators, thallium flux, primary screen, cell-based, HEK293 KCC2, FluoZin-2 fluorescence, MLSMR | Solute carrier family 12 member 5 (Homo sapiens), Q9H2X9 | KCC2 cells, thallium flux FluoZin-2 fluorescence | B-score of Tl+ flux slope (higher = more flux/activation; lower = inhibition) at 10 µM | 190,000 compounds, 2.2% hits;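 active = thallium flux slope and its plate-corrected score both differing from the plate sample mean at a set confidence after two filtering rounds, in either direction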;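 note: slope of fluorescence scaled to starting intensity during 10 to 20 s after thallium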
PMI act: activators of human PMI, primary screen, biochemical, fluorescence intensity, near-Km mannose 6-phosphate; activation factor at 20 µM; purified human PMI, coupled resazurin fluorescence, 20 min; hits give high values; 1 = vehicle control, 0 substrate-free wells; AID 1214, 2008; 190,000 compounds, 0.005% hits;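 active = activation factor of 2 or more at 20 µM, relative to plate controls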
ROMK primary: ROMK potassium channel modulators, primary screen, cell-based, thallium flux, MLSMR library. ATP-sensitive inward rectifier potassium channel 1 (Homo sapiens), P48048. Tet-inducible ROMK, thallium flux fluorescence; actives lie on both sides. B-score at 10 µM. 130,000 compounds, 2% hits;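 active = signal ratio slope over the read window, or its plate-corrected B-score, at least 3 SD from the plate mean, either direction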;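 note: B-score of the F/F0 ratio slope over 7 to 12 s after thallium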
Target sequence (P48048 whole entry, looked up): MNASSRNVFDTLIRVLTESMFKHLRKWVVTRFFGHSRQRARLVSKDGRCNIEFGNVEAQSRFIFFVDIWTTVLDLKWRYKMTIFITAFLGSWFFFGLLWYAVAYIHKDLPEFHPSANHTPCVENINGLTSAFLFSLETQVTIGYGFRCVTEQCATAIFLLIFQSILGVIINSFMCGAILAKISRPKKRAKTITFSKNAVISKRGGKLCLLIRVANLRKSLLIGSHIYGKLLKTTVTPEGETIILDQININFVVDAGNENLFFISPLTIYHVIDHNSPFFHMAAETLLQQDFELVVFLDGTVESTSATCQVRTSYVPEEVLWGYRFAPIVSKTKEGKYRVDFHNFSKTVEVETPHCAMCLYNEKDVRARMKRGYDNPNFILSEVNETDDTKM
KCC2 secondary: KCC2 modulators in sodium-free buffer, confirmation, cell-based, HEK293 KCC2, thallium flux, secondary assay. shares compounds with Cl transport mod. FluoZin2 fluorescence; hits give high values. normalised thallium flux (F/F0 slope) at 10 µM. 3,700 compounds, 15% hits. AID 1713, 2009;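 active = thallium flux slope above the same plate's solvent-only control mean plus 3 SD; inconclusive = the two replicate wells disagree; inactive = no significant difference from solvent-only control wells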
KCC2 bumet counter: thallium flux persisting under bumetanide in KCC2 cells, confirmation, counter-screen for KCC2 modulator project, cell-based, HEK293 KCC2, FluoZin2, secondary assay 3; shares compounds with Cl transport mod; HEK293-KCC2 + bumetanide/ouabain; hits give high values; normalized thallium flux at 10 µM; 3,700 compounds, 49% hits;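 active = thallium entry rate above the same plate's blocked-transporter control wells by more than 3 SD; inconclusive = the two repeat wells disagree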;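 note: raw slope of fluorescence over initial fluorescence between 10 and 20 s after thallium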
KCC2 secondary2: KCC2 modulators without ouabain present, confirmation, cell-based, HEK293 KCC2, thallium flux, FluoZin2, secondary assay 2. thallium flux FluoZin2 fluorescence; actives lie on both sides; F/F0 rise rate, 10–20 s post-thallium. 3,700 compounds, 23% hits. shares compounds with Cl transport mod. normalized thallium flux at 10 µM;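 active = thallium flux slope more than 3 SD above or below the plate's solvent-only control mean, mostly below; inconclusive = the two repeat wells disagreed; inactive = no significant shift from solvent-only controls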;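 note: raw slope with 0.1% DMSO as baseline and bumetanide as block control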
HEK counter1: thallium flux modulation in parental HEK cells, confirmation, counter-screen for KCC2 modulator project, cell-based, counterscreen 1. shares compounds with Cl transport mod. HEK293 parental cells, thallium flux FluoZin2, ouabain; baseline-ratio fluorescence slope, 10–20 s after thallium. thallium flux rate (normalised fluorescence) at 10 µM. 3,700 compounds, 46% hits;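 active = thallium flux rate significantly above the same plate's solvent-only control wells, beyond their mean plus 3 SD; inconclusive = the two replicate wells gave conflicting results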
KCC2 ouabain: KCC2 inhibitors and activators, ouabain retest, confirmation, HEK-KCC2 cells. shares compounds with Cl transport mod. HEK293-KCC2, thallium flux FluoZin2 fluorescence; bidirectional: low = inhibitor, high = activator. raw Tl+ flux slope (below DMSO = inhibition, above = activation) at 10 µM. 3,700 compounds, 48% hits;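 active = thallium flux slope beyond 3 SD from same-plate DMSO control mean in most replicates, usually higher, sometimes lower; inconclusive = repeat tests gave conflicting results; inactive = no significant difference from controls in most replicates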;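 note: slope of initial-normalized fluorescence between seconds 10 and 20 after thallium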
HEK counter2: native HEK Tl+ uptake effects, second counter-screen – HEK cells, counterscreen 2, counter-screen for KCC2 modulator project, confirmation. 3,700 compounds, 33% hits. AID 1718, 2009. shares compounds with Cl transport mod. HEK293 parental, thallium flux FluoZin-2 fluorescence slope. thallium flux slope at 10 µM;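 active = thallium flux slope above the same plate's solvent-control mean plus 3 SD in both duplicate wells; inconclusive = duplicate wells that disagreed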;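 note: run without ouabain in cells lacking the KCC2 cotransporter; slope of fluorescence scaled to its starting value between 10 and 20 s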
* hit, by the source's call; ? = inconclusive; · = no result given. Only some compounds are listed: those with a hit (about 3.3% of all), similar ones and a draw of the others.

SMILES	PMI act satM6P	ABCB1 block	ABCG2 block	Cl transport mod	PMI act	ROMK primary	KCC2 secondary	KCC2 bumet counter	KCC2 secondary2	HEK counter1	KCC2 ouabain	HEK counter2
Cc1ccc(/C=C/C(=O)c2ccccc(=O)c2O)c(C)c1	1.2	-1.0	-1.7	67.7*	1.1	-0.771	0.013*	0.0882*	0.0403*	0.0562*	0.0728*	0.0197*
O=C(OCc1ccccc1)C1CCCN1C(=O)c1ccccc1[N+](=O)[O-] (centres undefined)	1	0.5	1.9	·	1	-0.0385	·	·	·	·	·	·
CCOC(=O)c1c(C)nc(C)c(C(=O)OCC)c1-c1ccco1	·	·	·	1.42	·	·	·	·	·	·	·	·
O=c1[nH]c(=S)[nH]c(O)c1N=Nc1ccc(-c2ccccc2)cc1[N+](=O)[O-]	0.9	-0.5	-1.3	-0.303	0.9	0.764	·	·	·	·	·	·
O=C(O)CSc1nc2c(cnn2-c2ccccc2)c(=O)n1-c1ccc(Br)cc1	1	0.3	3.0	-5.57*	1.1	1.71	0.00549	0.0045	0.0217*	?	0.0112*	0.00969
COc1ccc2c(c1)O/C(=C\c1sccc1C)C2=O	0.9	-0.7	-3.0	-0.109	0.9	0.36	·	·	·	·	·	·
O=C(Nc1ccc(O)cc1)/C(=C\c1ccncc1)NC(=O)c1ccccc1	0.9	0.8	4.6	-0.605	1.3	0.922	·	·	·	·	·	·
Cc1ccc(NC(=O)c2cc([N+](=O)[O-])ccc2NCc2cccnc2)cc1Cl	0.9	0.2	0.3	-0.187	1	·	·	·	·	·	·	·
C/C(=N\NC(=S)NCc1ccccc1)c1ccccc1F	0.9	0.2	1.3	3.69	1.1	0.715	·	·	·	·	·	·
Cc1ccc(S(=O)(=O)NCCC(=O)N2CCN(Cc3ccccc3)CC2)cc1	0.9	0.8	1.6	-0.731	0.9	·	·	·	·	·	·	·
CC(=O)Oc1ccc2c(C)cc(=O)[nH]c2c1	0.9	0.9	4.7	·	0.9	0.937	·	·	·	·	·	·
CC(C)OC(=O)CSc1nnc(CNc2ccc(Cl)cc2)n1Cc1ccccc1	1.1	0.4	0.6	·	1.1	·	·	·	·	·	·	·
CC(C)(CN1CCN(Cc2ccccc2)CC1)NS(=O)(=O)c1ccccc1	·	·	·	-1.61	·	·	·	·	·	·	·	·
O=C(NCc1ccc2c(c1)OCO2)c1ccc(CSCc2ccccc2Cl)o1	0.9	-0.5	-0.6	-0.592	0.8	·	·	·	·	·	·	·
Cc1ccc(NC(=O)c2nc[nH]c2C(=O)NCC(=O)OC(C)(C)C)cc1	·	·	·	0.0238	·	·	·	·	·	·	·	·
O=C(N/N=C/c1ccc(-c2ccccc2)o1)c1ccccc1O	·	·	·	79.6*	·	·	0.025*	0.0917*	0.032	0.035*	0.0522*	0.0135*
Cc1cc(C(=O)COc2ccccc2C(N)=O)c(C)n1CC1CCCO1 (centres undefined)	0.9	2.2	23.9	-0.659	0.9	-1.26	·	·	·	·	·	·
COc1ccccc1NC(=S)N/N=C/c1cccc(C)c1	0.9	0.4	1.5	5.54*	0.8	·	0.0114	0.016*	0.0343	0.0121*	0.0259	0.0111
CC1CCN(CCCn2c(=S)[nH]c3c(sc4ccccc43)c2=O)CC1	1.2	-0.7	-3.2	19.5*	1.3	0.826	0.00636	0.0148*	0.0356	0.0164*	0.0264*	0.0179*
Cc1cccc(OCC(=O)NCC(=O)N/N=C/c2cc(Br)ccc2OCc2ccccc2)c1	0.9	1.2	22.1	-0.158	0.9	-0.238	·	·	·	·	·	·
COc1ccc(-c2cc(C(=O)N3CCN(Cc4ccccc4)CC3)no2)cc1OC	1	1.2	4.8	-3.35*	1	·	0.0173	?	0.0219*	0.00769	0.0143	0.0103
COc1ccc2[nH]c(=O)c(CN(Cc3ccc(C)cc3)Cc3nnnn3CC3CCCO3)cc2c1 (centres undefined)	1.1	1.3	10.0	-0.245	1	·	·	·	·	·	·	·
O=C(c1cnn2c(C(F)(F)F)cc(-c3ccccc3)nc12)N1CCCCC1c1cccnc1 (centres undefined)	0.9	10.6	17.8	-3.53	0.8	0.886	0.00554	0.00396	0.0287	0.00539*	0.0166	0.0089
COc1ccc(/C=C/C(=O)c2cc(Br)ccc2O)cc1OC	0.9	0.7	10.2	-0.648	0.9	-0.044	·	·	·	·	·	·
Cc1cccc(C(=O)N/N=C/c2ccc3c(c2)OCO3)n1	1	0.0	1.3	0.678	1	·	·	·	·	·	·	·
O=c1c2ccccc2[nH]c(=S)n1CCCN1CCOCC1	0.9	0.3	2.7	0.902	0.9	-0.3	·	·	·	·	·	·
COc1ccc(C/C(C)=N/NC(=S)Nc2ccc(Cl)cc2)cc1	·	·	·	1.98	·	0.0888	·	·	·	·	·	·
NC(=O)c1ccccc1NC(=O)Nc1cccc2ccccc12	0.8	0.0	2.8	-4.07*	1	-0.236	?	0.00626	0.0294	0.00605	0.0189	0.00946
CCC(C)n1c(SCC(=O)NC(=O)c2cccn2C)nc2ccccc2c1=O (centres undefined)	0.9	3.5	11.9	21.9*	1	-1.6	0.0159*	0.0964*	0.0372	0.0372*	0.0424*	0.0166*
COC(=O)c1cccnc1NC(=S)NC1CCCCC1	1.1	0.0	4.4	121*	1	1.76	0.0117*	0.128*	0.0977*	0.105*	0.0976*	0.103*

Source: PubChem
